Columns and labels:
[1] = Growth inhibition of human UACC62 cells after 48 hrs by coulter counting analysis; assay type: functional; settings: UACC-62, 48 h
Method in brief: (§1)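 NCI five-dose screen, 0.01-100 µM, from DMSO stocks diluted in buffer saline (final DMSO <1%). Cells grown in RPMI 1640 + 10% FBS, seeded at 6×10^4 cells/ml, in duplicate wells. Exposure 48 h at 37 °C, 5% CO2. Cells diluted 10-fold in saline and counted by Coulter counter. GI50 derived from log concentration–percent growth inhibition curves. Controls carried matching PBS/saline/DMSO.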

U-251 = assay: Growth inhibition of human U251 cells after 48 hrs by coulter counting analysis; assay type: functional; settings: U-251, 48 h; method in brief: as §1
[2] = Growth inhibition of human SF295 cells after 48 hrs by coulter counting analysis; assay type: functional; settings: SF-295, 48 h
Method in brief: (§2)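 Five-dose NCI-60 follow-up, 0.01–100 µM, made from DMSO stock in buffered saline (final DMSO <1%), in duplicate wells. Cells in RPMI 1640 with 10% FBS at 6×10^4 cells/ml, 37 °C, 5% CO2, 48 h. Cells diluted tenfold in saline, Coulter-counted and corrected for dilution. GI50, TGI and LC50 taken from log concentration–percent growth curves.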

T47D = assay: Growth inhibition of human T47D cells after 48 hrs by coulter counting analysis; assay type: functional; method in brief: as §2
[3] = Growth inhibition of human MOLT4 cells after 48 hrs by coulter counting analysis; assay type: functional; settings: MOLT-4, 48 h; method in brief: as §2
[4] = molecular target: Cyclin-dependent kinase 4/cyclin D1 (Homo sapiens) (UniProt P11802+P24385); assay: Inhibition of CDK4/Cyclin D1 (unknown origin) at 20 uM after 30 mins by scintillation counting analysis relative to control; assay type: protein-complex assay
Method in brief: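 Recombinant kinases, cloned, expressed and purified in-house. Radiometric ³³P-ATP assay with kinase at ~10-50 nM final and 1-5 µg peptide or protein substrate. Compound at 20 µM final, in duplicate. Reaction started by adding ATP, run 30 min at ambient temperature, then spotted on P81 phosphocellulose. Plates washed in 1% phosphoric acid and counted by scintillation. No-substrate blank subtracted. Result is mean % activity change versus DMSO control.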

RPMI-8226 = assay: Growth inhibition of human RPMI8226 cells after 48 hrs by coulter counting analysis; assay type: functional; settings: RPMI-8226, 48 h; method in brief: as §2
MDA-MB-435 = assay: Growth inhibition of human MDA-MB-435 cells after 48 hrs by coulter counting analysis; assay type: functional; settings: MDA-MB-435, 48 h
Method in brief: (§3)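 NCI five-dose screen at 0.01-100 µM, diluted from DMSO stocks in buffered saline (final DMSO <1%). Cells at 6×10^4 cells/ml in RPMI 1640 with 10% FBS, in duplicate wells, at 37 °C under 5% CO2 for 48 h. Cells diluted tenfold in saline and Coulter-counted. GI50, TGI and LC50 taken from log concentration-growth inhibition curves.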

[5] = Growth inhibition of human LOXIMVI cells after 48 hrs by coulter counting analysis; assay type: functional; settings: LOX IMVI; method in brief: as §3
786-0 = assay: Growth inhibition of human 786-0 cells after 48 hrs by coulter counting analysis; assay type: functional; settings: 786-0, 48 h; method in brief: as §3
M14 = assay: Growth inhibition of human M14 cells after 48 hrs by coulter counting analysis; assay type: functional; settings: M14, 48 h; method in brief: as §3
SK-OV-3 = assay: Growth inhibition of human SKOV3 cells after 48 hrs by coulter counting analysis; assay type: functional; settings: SK-OV-3, 48 h; method in brief: as §2
HT-29 = assay: Growth inhibition of human HT-29 cells after 48 hrs by coulter counting analysis; assay type: functional; settings: HT-29, 48 h; method in brief: as §3
ACHN = assay: Growth inhibition of human ACHN cells after 48 hrs by coulter counting analysis; assay type: functional; method in brief: as §3
[6] = Growth inhibition of human OVCAR4 cells after 48 hrs by coulter counting analysis; assay type: functional; settings: OVCAR-4, 48 h; method in brief: as §2
[7] = Growth inhibition of human HOP92 cells after 48 hrs by coulter counting analysis; assay type: functional; settings: HOP-92, 48 h; method in brief: as §3
MCF7 = assay: Growth inhibition of human MCF7 cells after 48 hrs by coulter counting analysis; assay type: functional; settings: MCF7, 48 h; method in brief: as §3
Malme-3M = assay: Growth inhibition of human MALME-3M cells after 48 hrs by coulter counting analysis; assay type: functional; method in brief: as §3
NCI-H226 = assay: Growth inhibition of human NCI-H226 cells after 48 hrs by coulter counting analysis; assay type: functional; settings: NCI-H226, 48 h; method in brief: as §2
KM12 = assay: Growth inhibition of human KM12 cells after 48 hrs by coulter counting analysis; assay type: functional; settings: KM12, 48 h; method in brief: as §3
SK-MEL-28 = assay: Growth inhibition of human SK-MEL-28 cells after 48 hrs by coulter counting analysis; assay type: functional; settings: SK-MEL-28, 48 h; method in brief: as §2
[8] = Growth inhibition of human HCT15 cells after 48 hrs by coulter counting analysis; assay type: functional; settings: HCT-15, 48 h; method in brief: as §3
COLO 205 = assay: Growth inhibition of human COLO205 cells after 48 hrs by coulter counting analysis; assay type: functional; settings: COLO 205, 48 h; method in brief: as §3
SNB-75 = assay: Growth inhibition of human SNB75 cells after 48 hrs by coulter counting analysis; assay type: functional; settings: SNB-75, 48 h; method in brief: as §2
MDA-MB-468 = assay: Growth inhibition of human MDA-MB-468 cells after 48 hrs by coulter counting analysis; assay type: functional; settings: MDA-MB-468, 48 h; method in brief: as §2
[9] = Growth inhibition of human NCI60 cells after 48 hrs by coulter counting analysis; assay type: functional; settings: NCI60, 48 h
Method in brief: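 Five-dose screen (0.01-100 µM, DMSO-solubilized, under 1% DMSO final), cells in RPMI 1640 + 10% FBS at 6×10^4 cells/ml, duplicate wells, 37 °C, 5% CO2, 48 h. Cells then diluted tenfold in saline and counted by Coulter counter with dilution correction. Controls held buffer/saline/DMSO at matching dilutions. GI50 derived from log concentration-percent growth inhibition curves.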

[10] = Growth inhibition of human NCI-ADR-RES cells after 48 hrs by coulter counting analysis; assay type: functional; method in brief: as §2
[11] = Growth inhibition of human OVCAR5 cells after 48 hrs by coulter counting analysis; assay type: functional; settings: OVCAR-5, 48 h; method in brief: as §2
SF-268 = assay: Growth inhibition of human SF268 cells after 48 hrs by coulter counting analysis; assay type: functional; settings: SF-268, 48 h; method in brief: as §2
[12] = Growth inhibition of human UO31 cells after 48 hrs by coulter counting analysis; assay type: functional; settings: UO-31, 48 h; method in brief: as §1
SK-MEL-2 = assay: Growth inhibition of human SK-MEL-2 cells after 48 hrs by coulter counting analysis; assay type: functional; settings: SK-MEL-2, 48 h; method in brief: as §2
[13] = Growth inhibition of human SF539 cells after 48 hrs by coulter counting analysis; assay type: functional; settings: SF-539, 48 h; method in brief: as §2
[14] = Growth inhibition of human OVCAR3 cells after 48 hrs by coulter counting analysis; assay type: functional; settings: OVCAR-3, 48 h; method in brief: as §2
NCI-H322M = assay: Growth inhibition of human NCI-H322M cells after 48 hrs by coulter counting analysis; assay type: functional; method in brief: as §2
IGROV-1 = assay: Growth inhibition of human IGROV1 cells after 48 hrs by coulter counting analysis; assay type: functional; settings: IGROV-1, 48 h; method in brief: as §3
[15] = Growth inhibition of human EKVX cells after 48 hrs by coulter counting analysis; assay type: functional; method in brief: as §3

SMILES	GI50 [1] [µM]	GI50 (U-251) [µM]	GI50 [2] [µM]	GI50 (T47D) [µM]	GI50 [3] [µM]	inhibition [4] [%]	GI50 (RPMI-8226) [µM]	GI50 (MDA-MB-435) [µM]	GI50 [5] [µM]	GI50 (786-0) [µM]	GI50 (M14) [µM]	GI50 (SK-OV-3) [µM]	GI50 (HT-29) [µM]	GI50 (ACHN) [µM]	GI50 [6] [µM]	GI50 [7] [µM]	GI50 (MCF7) [µM]	GI50 (Malme-3M) [µM]	GI50 (NCI-H226) [µM]	GI50 (KM12) [µM]	also measured
COc1ccc(-c2cc(=O)c3c(OC)c4ccoc4c(/C=C/C=O)c3o2)cc1	1.77	2.53	3.4	2.03	1.84	0	1.37	2.81	1.08	16.8	2.24	4.73	18.1	19.3	3.8	16.8	1.63	3.79	2.93	12.3	GI50 (SK-MEL-28): 2.52 µM; GI50 [8]: 1.73 µM; GI50 (COLO 205): 27.6 µM; GI50 (SNB-75): 3.13 µM; GI50 (MDA-MB-468): 3.58 µM; LC50 [9]: 72.4 µM; TGI [9]: 26.3 µM; GI50 [10]: 2.84 µM; GI50 [11]: 11.7 µM; GI50 (SF-268): 4.38 µM; GI50 [12]: 3.17 µM; GI50 (SK-MEL-2): 9.06 µM; GI50 [13]: 4.14 µM; GI50 [14]: 3.92 µM; GI50 (NCI-H322M): 5.06 µM; GI50 (IGROV-1): 13.6 µM
COc1c2occc2c(OC)c2c(=O)c(CN3CCOCC3)c(/C=C/c3ccc(Cl)cc3)oc12	1.9	3.05	2.01	4.31	2.84	6	1.94	2.05	2.18	3.09	2.76	3.56	2.69	2.47	2.75	1.28	2.1	2.24	2.79	2.1	GI50 [15]: 2.85 µM; GI50 (SK-MEL-28): 2.17 µM; GI50 [8]: 2.78 µM; GI50 (COLO 205): 2.76 µM; GI50 (SNB-75): 2.41 µM; GI50 (MDA-MB-468): 2.12 µM; LC50 [9]: 87.1 µM; TGI [9]: 33.1 µM; GI50 [10]: 3.12 µM; GI50 [11]: 2.76 µM; GI50 (SF-268): 2.81 µM; GI50 (SK-MEL-2): 1.65 µM; GI50 [14]: 2.34 µM; GI50 (NCI-H322M): 2.54 µM; GI50 (IGROV-1): 1.94 µM
COc1c(C(=O)/C=C/c2ccc(Cl)cc2)c(O)c(Br)c2occc12	3.47	3.22	6.67	3.38	2.09	15	2.78	3.05	2.2	2.99	4.82	1.11	4.11	5.09	3.28	1.39	2.36	2.61	2.84	3.49	GI50 [15]: 4.18 µM; GI50 (SK-MEL-28): 9.86 µM; GI50 [8]: 3.43 µM; GI50 (COLO 205): 1.76 µM; GI50 (SNB-75): 1.8 µM; GI50 (MDA-MB-468): 2.13 µM; LC50 [9]: 87.1 µM; TGI [9]: 28.8 µM; GI50 [10]: 3.07 µM; GI50 [11]: 6.04 µM; GI50 (SF-268): 3.5 µM; GI50 [12]: 2.59 µM; GI50 (SK-MEL-2): 4.16 µM; GI50 [14]: 1.91 µM; GI50 (NCI-H322M): 5.22 µM; GI50 (IGROV-1): 3.04 µM

Reference: ChEMBL document CHEMBL3286372, “Design, synthesis and structure-activity relationship of novel semi-synthetic flavonoids as antiproliferative agents” (2014)
